Reference: ChEMBL document CHEMBL1148576, “Identification of potent water soluble purine-scaffold inhibitors of the heat shock protein 90” (J Med Chem, 2006)

Legend:
[1] = target: T1, Heat shock protein HSP 90-beta (Homo sapiens, UniProt P08238); experiment: Inhibitory activity against Hsp90 in human breast cancer SKBr3 cell line; assay type: cell-based
[2] = target: T1, Heat shock protein HSP 90-beta; experiment: Inhibition of Her2 degradation in human breast cancer SKBr3 cell line; assay type: functional, cell-based
How it was run: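 Fixed in cold methanol, blocked, then probed overnight at 4 °C with anti-Her2, then HRP anti-rabbit and ECL luminescence. Normal rabbit IgG background was subtracted.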

[3] = target: T1, Heat shock protein HSP 90-beta; experiment: Inhibitory activity against Hsp90 in human breast cancer MDA-MB-468 cell line; assay type: cell-based
MDA-MB-468 [4] = experiment: Growth inhibition in human breast cancer MDA-MB-468 cell line using SRB; assay type: functional, cell-based
How it was run: (§1)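 Sulforhodamine B growth assay. Plating densities were 6000 (SKBr3), 8000 (MDA-MB-468) or 10,000 (MRC-5) cells/well, attached overnight. Drug, added in triplicate, was 1:1 serially diluted with DMSO or PBS vehicle. Exposure lasted 72 h, then cells were fixed with TCA and stained with 0.4% SRB.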

MDA-MB-468 [5] = experiment: Antimitotic activity in human breast cancer MDA-MB-468 cell line; assay type: functional, cell-based
How it was run: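 MDA-MB-468 cells seeded at 8000/well, attached overnight, then exposed to drug or DMSO vehicle for 24 h at 37 °C, 5% CO2. Cells fixed in cold methanol, blocked, then probed with Tg-3 antibody against mitotically phosphorylated nucleolin, followed by HRP anti-mouse IgM and ECL luminescence. IC50 taken as the concentration that doubles luminescence over vehicle.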

SK-BR-3 = experiment: Growth inhibition in human breast cancer SKBr3 cell line using SRB; assay type: functional, cell-based
MRC5 = experiment: Cytotoxicity against normal lung fibroblast MRC5 cell line; assay type: functional, cell-based; conditions: Homo sapiens; how it was run: as §1
[6] = Solubility in water; assay type: physicochemical
[7] = target: Heat shock protein HSP 90 (Mus musculus); experiment: Binding affinity to Hsp90 in mouse lung tissue
[8] = target: Heat shock protein HSP 90 (Mus musculus); experiment: Binding affinity to Hsp90 in mouse heart tissue

T1 sequence (P08238 whole entry): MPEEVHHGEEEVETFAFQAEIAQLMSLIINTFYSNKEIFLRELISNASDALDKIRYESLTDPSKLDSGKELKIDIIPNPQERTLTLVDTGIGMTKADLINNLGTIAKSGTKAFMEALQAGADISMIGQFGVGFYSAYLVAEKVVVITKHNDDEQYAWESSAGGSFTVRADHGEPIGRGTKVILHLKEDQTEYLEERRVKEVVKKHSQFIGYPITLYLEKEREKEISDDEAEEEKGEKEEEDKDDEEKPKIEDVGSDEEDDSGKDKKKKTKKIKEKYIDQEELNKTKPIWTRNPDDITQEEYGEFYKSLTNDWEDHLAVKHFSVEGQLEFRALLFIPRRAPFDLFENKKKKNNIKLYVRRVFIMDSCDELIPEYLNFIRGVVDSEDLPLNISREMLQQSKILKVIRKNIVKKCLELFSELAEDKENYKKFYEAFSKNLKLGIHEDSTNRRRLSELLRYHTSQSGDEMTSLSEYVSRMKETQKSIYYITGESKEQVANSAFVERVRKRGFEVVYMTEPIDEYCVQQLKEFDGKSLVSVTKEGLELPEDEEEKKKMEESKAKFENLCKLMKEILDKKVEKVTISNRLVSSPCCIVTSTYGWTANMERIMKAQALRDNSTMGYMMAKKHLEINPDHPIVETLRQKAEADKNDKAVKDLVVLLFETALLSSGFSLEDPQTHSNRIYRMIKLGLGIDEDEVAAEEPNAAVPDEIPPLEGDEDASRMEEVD

`C#CCCCn1c(Cc2cc3c(cc2Br)OCO3)nc2c(N)nc(F)nc21` gave an EC50 [1] of 56.5 nM, an IC50 [2] of 210 nM and an EC50 [3] of 30.5 nM. For the same compound, the IC50 (MDA-MB-468 [4]) was 350 nM, the IC50 (MDA-MB-468 [5]) was 310 nM and the IC50 (SK-BR-3) was 215 nM.
With `C#CCCCn1c(Cc2cc(OC)c(OC)cc2Cl)nc2c(N)nc(F)nc21` the EC50 [1] was 4600 nM, the IC50 [2] was 30000 nM and the EC50 [3] was 4500 nM. For the same compound, the IC50 (MDA-MB-468 [4]) was 27300 nM, the IC50 (MDA-MB-468 [5]) was over 50000 nM and the IC50 (SK-BR-3) was 20600 nM.
Compound `CC(C)NCCCn1c(Cc2cc3c(cc2I)OCO3)nc2c(N)nc(F)nc21` has an IC50 (MRC5) of over 5000 nM, an EC50 [1] of 50.4 nM and an IC50 [2] of 80 nM. The EC50 [3] was 39.1 nM, the IC50 (MDA-MB-468 [4]) was 90 nM and the IC50 (MDA-MB-468 [5]) was 100 nM. For the same compound, the IC50 (SK-BR-3) was 45 nM, the solubility [6] was over 5000 µg/mL and the EC50 [7] was 2400 nM. For the same compound, the EC50 [8] was 6900 nM.
`C#CCCCn1c(Cc2cc3c(cc2Cl)OCO3)nc2c(N)nc(F)nc21` gave an EC50 [1] of 77.2 nM, an IC50 [2] of 300 nM and an EC50 [3] of 51.2 nM. The IC50 (MDA-MB-468 [4]) was 440 nM, the IC50 (MDA-MB-468 [5]) was 450 nM and the IC50 (SK-BR-3) was 250 nM.
Compound `C#CCCCn1c(Cc2cc(OC)c(OC)cc2I)nc2c(N)nc(F)nc21` has an EC50 [1] of over 15000 nM, an IC50 [2] of over 50000 nM and an EC50 [3] of over 15000 nM. The IC50 (MDA-MB-468 [4]) was over 50000 nM, the IC50 (MDA-MB-468 [5]) was over 50000 nM and the IC50 (SK-BR-3) was over 50000 nM.
In the case of `C#CCCCn1c(Sc2cc3c(cc2Br)OCO3)nc2c(N)ncnc21`, the EC50 [1] is reported as 50.4 nM, the IC50 [2] is reported as 365 nM and the EC50 [3] is reported as 77.1 nM. For the same compound, the IC50 (MDA-MB-468 [4]) was 560 nM and the IC50 (MDA-MB-468 [5]) was 530 nM.
For `C#CCCCn1c(Cc2cc(OC)c(OC)cc2Br)nc2c(N)nc(F)nc21`, the EC50 [1] was over 15000 nM, the IC50 [2] was over 50000 nM and the EC50 [3] was over 15000 nM. The IC50 (MDA-MB-468 [4]) was over 50000 nM, the IC50 (MDA-MB-468 [5]) was over 50000 nM and the IC50 (SK-BR-3) was 55000 nM.
With `C#CCCCn1c(Sc2cc3c(cc2I)OCO3)nc2c(N)ncnc21` the EC50 [1] was 10.8 nM, the IC50 [2] was 100 nM and the EC50 [3] was 10.9 nM. For the same compound, the IC50 (MDA-MB-468 [4]) was 170 nM, the IC50 (MDA-MB-468 [5]) was 184 nM and the IC50 (SK-BR-3) was 90 nM.
`C#CCCCn1c(Cc2cc3c(cc2I)OCO3)nc2c(N)nc(F)nc21` showed an EC50 [1] of 22.3 nM, an IC50 [2] of 90 nM and an EC50 [3] of 23.7 nM. It also gave an IC50 (MDA-MB-468 [4]) of 150 nM, an IC50 (MDA-MB-468 [5]) of 180 nM and an IC50 (SK-BR-3) of 90 nM.
`CC(C)NCCCn1c(Sc2cc3c(cc2Br)OCO3)nc2c(N)ncnc21` gave an IC50 (MDA-MB-468 [4]) of 270 nM, an IC50 (MDA-MB-468 [5]) of 375 nM and an IC50 (SK-BR-3) of 142 nM. The solubility [6] was over 5000 µg/mL.
`CC(C)NCCCn1c(Sc2cc3c(cc2I)OCO3)nc2c(N)ncnc21` [PU-H71] gave an IC50 (MRC5) of 1000 nM, an IC50 (MDA-MB-468 [4]) of 58 nM and an IC50 (MDA-MB-468 [5]) of 70 nM. The solubility [6] was over 5000 µg/mL.
